{"source": "ChEMBL document CHEMBL3393009", "about": "(J Med Chem, 2015)", "key": {"[1]": {"target": "Serine/threonine-protein kinase 26 (Homo sapiens, UniProt Q9P289)", "sequence (Q9P289 whole entry)": "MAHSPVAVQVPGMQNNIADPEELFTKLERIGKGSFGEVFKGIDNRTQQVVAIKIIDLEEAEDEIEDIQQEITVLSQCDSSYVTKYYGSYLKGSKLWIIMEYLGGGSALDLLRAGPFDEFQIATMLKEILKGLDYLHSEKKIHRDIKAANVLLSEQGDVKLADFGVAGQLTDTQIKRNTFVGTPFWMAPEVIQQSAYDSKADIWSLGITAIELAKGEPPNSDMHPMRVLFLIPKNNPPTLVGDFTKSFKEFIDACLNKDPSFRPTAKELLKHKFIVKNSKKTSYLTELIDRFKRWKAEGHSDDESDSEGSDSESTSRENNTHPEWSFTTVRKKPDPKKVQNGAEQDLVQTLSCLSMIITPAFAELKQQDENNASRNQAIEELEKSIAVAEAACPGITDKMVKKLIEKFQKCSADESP", "assay": "Inhibition of human recombinant MST4 using Ser/Thr peptide 7 substrate after 60 mins by Z-Lyte assay", "outline": "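Z-Lyte FRET assay, final 2 μM Ser/Thr peptide 7, 75 μM ATP, 18 nM kinase. Buffer 50 mM HEPES (pH 7.0 for MST2, 7.5 for MST4), 10 mM MgCl2, 1 mM EGTA, 0.01% Brij-35. Stopped at 45 min (MST2) or 60 min (MST4). Excitation 400 nm, emission 445/520 ratio converted to percent phosphorylation for IC50.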"}, "[2]": {"test_system": "Rattus norvegicus", "assay": "Inhibition of LRRK2 […] phosphorylation in Wistar Han rat brain at 6 to 60 mg/kg, po bid for 14 days", "format": "functional", "settings": "dose mg/kg 6-60"}, "[3]": {"test_system": "Rattus norvegicus", "assay": "Drug coverage index, ratio fAUC in Wistar Han rat at 60 mg/kg, po bid for 14 days to IC50 for LRRK2 […] phosphorylation in Wistar Han rat brain at 6 to 60 mg/kg, po bid for 14 days", "format": "ADME, organism-based", "settings": "in vivo, 336 h", "outline": "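Wistar Han rats (200–300 g, 8–11 weeks old) were dosed by oral gavage twice daily for 14 days. Vehicle was 10% propylene glycol/20% PEG400/70% 9.5% methocellulose.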"}}}
{"smiles": "N#Cc1cccc(-c2c[nH]c3ncnc(N4CCOCC4)c23)c1", "values": [{"measurement": "IC50", "setting": "[1]", "result": 178, "unit": "nM"}, {"measurement": "fIC50", "setting": "[2]", "result": 15, "unit": "nM"}, {"measurement": "Ratio", "setting": "[3]", "result": 31}]}
